Published values collected from several papers.
Compare with care: the assays were run in different laboratories.
FAAH: Fatty-acid amide hydrolase 1 (FAAH, Homo sapiens, UniProt O00519)
MTNR1A: Melatonin receptor type 1A (MTNR1A, Homo sapiens, UniProt P48039)
BDKRB1: B1 bradykinin receptor (BDKRB1, Homo sapiens, UniProt P46663)
CCKBR: Gastrin/cholecystokinin type B receptor (CCKBR, Homo sapiens, UniProt P32239)
MMP3: Stromelysin-1 (MMP3, Homo sapiens, UniProt P08254)

The inhibition of `C[C@@H](O)[C@H](N)C(=O)N1CCC[C@H]1C(=O)N1CCC[C@H]1C(=O)N[C@H](C(N)=O)[C@@H](C)O` is reported as -15% (FAAH; enzyme activity, inhibitor; 30 µM).
`CC(C)C[C@H](NC(=O)[C@H](Cc1ccccc1)NC(=O)c1cnccn1)B(O)O` gave an inhibition of 44.5% (Complement C1r subcomponent (Homo sapiens, UniProt P00736); enzyme activity, inhibitor; 33 µM).
For `CCC(C)c1ccccc1OCC(=O)N1CCC(C(=O)Nc2ccc3c(c2)OCO3)CC1` (stereo not shown), the inhibition was 5.5% (Trypanothione synthetase (Trypanosoma cruzi, UniProt Q9GT49); enzyme activity, inhibitor, absorbance; 25 µM).
`O=C(Nc1cccnn1)N1CCN([C@@H]2CCOc3cc(C(F)(F)F)ccc32)CC1` has an inhibition of 16% (MTNR1A; ligand displacement; 20 µM).
For `COc1ccc(S(=O)(=O)N2CCCCC2)cc1C`, the inhibition was less than 30% (BDKRB1; ligand displacement, radioligand; 10 µM).
With `CCOC(=O)c1ccc(OC(=O)CCCCCNC(=N)N)cc1` the inhibition was 3% (Ubiquitin carboxyl-terminal hydrolase 10 (USP10, Homo sapiens, UniProt Q14694); enzyme activity, inhibitor; 10 µM).
For `COc1cccc(N(C)C(=O)Oc2nsnc2N2CCCCC2)c1`, the inhibition was 17% (FAAH; enzyme activity, inhibitor; 10 µM, cell membranes).
`Cn1cc(-c2cccc(N3CCc4c(sc5c4CC(C)(C)C5)C3=O)c2CO)cc(Nc2ccncn2)c1=O` has an inhibition of 16% (Mitogen-activated protein kinase kinase kinase 8 (MAP3K8, Homo sapiens, UniProt P41279); enzyme activity, inhibitor; 1 µM).
The inhibition of `CC(C)N1CCC[C@H]1CNC(=O)c1cn(C2CCCC2)c(=O)c2c1c1ccccc1n2C` is reported as 37% (MTNR1A; ligand displacement, radioligand; 10 µM).
The inhibition of `CCN(C(=O)Oc1nsnc1N1CCCCC1)c1ccccc1` is reported as 24% (FAAH; enzyme activity, inhibitor; 10 µM, cell membranes).
`CCN(CC)CCCC[C@H](NC(=O)[C@H](CC(C)C)NC(=O)[C@H](C)NC(=O)[C@H](Cc1ccccc1)NC(=O)c1ccc(C(C)(C)C)cc1)C(=O)N[C@@H](CO)C(=O)OC` gave an inhibition of 8% (MTNR1A; ligand displacement, radioligand; 10 µM).
`C#Cc1n[nH]c2c(-c3cn([C@@H](C)c4ccccc4)c(=O)[nH]c3=O)cc(F)cc12` has an inhibition of 3.5% (Rho-associated protein kinase 1 (ROCK1, Homo sapiens, UniProt Q13464); enzyme activity, inhibitor; 0.1 µM).
With `Cc1ncc(C)n2nc(/C=C/c3nc(N4CCCC4)cc(N4CCOCC4)n3)nc12` the inhibition was -16% (CCKBR; cell-free assay; 10 µM).
`Cn1cc(-c2cc(F)cc(N3CCn4c(cc5c4CCCC5)C3=O)c2CO)cc(Nc2ccc(N3CCN(C4COC4)CC3)cn2)c1=O` gave an inhibition of 10% (Aurora kinase A (AURKA, Homo sapiens, UniProt O14965); enzyme activity, inhibitor; 0.1 µM).
`C#Cc1n[nH]c2c(-c3cn(C(C)c4ccccn4)c(=O)[nH]c3=O)cc(F)cc12` (stereo not shown) has an inhibition of 79% (Tyrosine-protein kinase receptor TYRO3 (TYRO3, Homo sapiens, UniProt Q06418); enzyme activity, inhibitor; 1 µM).
For `CN(C(=O)Oc1nsnc1N1CCCCC1)c1ccccc1[N+](=O)[O-]`, the inhibition was 46% (FAAH; enzyme activity, inhibitor; 10 µM, cell membranes).
With `CN(C)C(=O)COC(=O)Cc1ccc(OC(=O)c2ccc(NC(=N)N)cc2)cc1` the inhibition was 27% (MMP3; enzyme activity, inhibitor; 10 µM).
`Nc1ncnc2c1ncn2[C@@H]1O[C@H](C[C@@H](N)CC[C@H](N)C(=O)O)[C@@H](O)[C@H]1O` has an inhibition of 98.2% (mRNA cap guanine-N(7) methyltransferase (RNMT, Homo sapiens, UniProt O43148); enzyme activity, inhibitor; 50 µM).
With `COCc1c(-c2cc3cc(C)cc(OC)c3s2)c2c(N)ncnn2c1CN1CCNC(=O)C1` the inhibition was 83% (Tyrosine-protein kinase receptor Tie-1 (TIE1, Homo sapiens, UniProt P35590); cell-free assay, competition with immobilised ligand; 1 µM).
`COc1ccc(S(=O)(=O)N(CC(=O)NO)CC(C)C)cc1` gave an inhibition of 20% (MMP3; enzyme activity, inhibitor; 10 nM).
`CN(C(=O)Oc1nsnc1N1CCCCC1)c1ccc(Cl)cc1` has an inhibition of 16% (FAAH; enzyme activity, inhibitor; 10 µM, cell membranes).
With `CN(CCN1CCC(OC(=O)Nc2ccccc2-c2ccccc2)CC1)C(=O)c1ccc(CN2CCC(C(N)=O)CC2)cc1` the inhibition was 0% (BDKRB1; ligand displacement, radioligand; 1 µM).
`COc1ccccc1N(C)C(=O)Oc1nsnc1N1CCCCC1` gave an inhibition of 18% (FAAH; enzyme activity, inhibitor; 10 µM, cell membranes).
For `c1ccc(C(NCCNC(c2ccccc2)c2ccccc2)c2ccccc2)cc1`, the inhibition was 33% (CCKBR; cell-free assay; 10 µM).
`COCCN(CCOC)C(=O)[C@@]12C[C@@H]1[C@@H](n1cnc3c(N)nc(Cl)nc31)[C@H](O)[C@@H]2O` gave an inhibition of 12% (5-hydroxytryptamine receptor 2C (HTR2C, Homo sapiens, UniProt P28335); ligand displacement, radioligand; 10 µM).
For `CN(C(=O)Oc1nsnc1N1CCCCC1)C1CCCCCC1`, the inhibition was 21% (FAAH; enzyme activity, inhibitor; 10 µM, cell membranes).
With `C[C@H](C(=O)N[C@H]1COc2ccccc2[C@@H]1S(C)(=O)=O)c1ccc(F)cc1` the inhibition was -24% (Prostaglandin G/H synthase 1 (PTGS1, Homo sapiens, UniProt P23219); enzyme activity, inhibitor; 10 µM).
The inhibition of `CN(C(=O)Oc1nsnc1N1CCCCC1)C1CCCCCCC1` is reported as 13% (FAAH; enzyme activity, inhibitor; 10 µM, cell membranes).
`N=C(N)c1ccc2cc(OC(=O)c3ccc(N=C(N)N)cc3)ccc2c1` gave an inhibition of 0% (MMP3; enzyme activity, inhibitor; 10 µM).
`CN(C(=O)Oc1nsnc1N1CCCCC1)c1cccc([N+](=O)[O-])c1` has an inhibition of 11% (FAAH; enzyme activity, inhibitor; 10 µM, cell membranes).
`COc1cc(Nc2ncc(F)c(Nc3ccc4c(n3)NC(=O)C(C)(C)O4)n2)cc(OC)c1OC` has an inhibition of 35% (Serine/threonine-protein kinase SIK3 (SIK3, Homo sapiens, UniProt Q9Y2K2); binding, competition with immobilised ligand; 10 µM).
